{
  "source": "ChEMBL document CHEMBL4765365",
  "about": "“Design, synthesis and antitumour evaluation of pyrrolo[1,2-f]-phenanthridine and dibenzo[f,h]pyrrolo[1,2-b]isoquinoline derivatives” (Eur J Med Chem, 2020)",
  "key": {"CEM-VLB": {"system": "CEM-VLB", "experiment": "Cytotoxicity against human CEM-VLB cells assessed as reduction in cell viability incubated for 72 hrs by XTT assay", "type": "functional, cell-based"}, "HCT-116 [1]": {"system": "HCT-116", "experiment": "Induction of cell cycle arrest in human HCT-116 cells assessed as G1 phase at 0.375 uM measured at 0 hrs by PI staining based flow cytometry analysis (reference value: 52 +/- 5.1 %)", "type": "functional"}, "HCT-116 [2]": {"system": "HCT-116", "experiment": "Induction of cell cycle arrest in human HCT-116 cells assessed as G2/M phase at 0.375 uM measured at 0 hrs by PI staining based flow cytometry analysis (reference value: 28.9 +/- 1.4 %)", "type": "functional"}, "HCT-116 [3]": {"system": "HCT-116", "experiment": "Induction of cell cycle arrest in human HCT-116 cells assessed as G1 phase at 0.375 uM incubated for 24 hrs by PI staining based flow cytometry analysis (reference value: 55 +/- 9.8 %)", "type": "functional"}, "HCT-116 [4]": {"system": "HCT-116", "experiment": "Induction of cell cycle arrest in human HCT-116 cells assessed as S phase at 0.375 uM incubated for 24 hrs by PI staining based flow cytometry analysis (reference value: 21.2 +/- 5.4 %)", "type": "functional"}, "HCT-116 [5]": {"system": "HCT-116", "experiment": "Induction of cell cycle arrest in human HCT-116 cells assessed as G2/M phase at 0.375 uM incubated for 24 hrs by PI staining based flow cytometry analysis (reference value: 9.3 +/- 0.8 %)", "type": "functional"}, "HCT-116 [6]": {"system": "HCT-116", "experiment": "Induction of cell cycle arrest in human HCT-116 cells assessed as G1 phase at 0.375 uM incubated for 36 hrs by PI staining based flow cytometry analysis (reference value: 57.4 +/- 1.3 %)", "type": "functional"}, "HCT-116 [7]": {"system": "HCT-116", "experiment": "Induction of cell cycle arrest in human HCT-116 cells assessed as G2/M phase at 0.375 uM incubated for 36 hrs by PI staining based flow cytometry analysis (reference value: 23.6 +/- 1 %)", "type": "functional"}, "HCT-116 [8]": {"system": "HCT-116", "experiment": "Induction of cell cycle arrest in human HCT-116 cells assessed as S phase at 0.75 uM measured at 0 hrs by PI staining based flow cytometry analysis (reference value: 12.4 +/- 6.2 %)", "type": "functional"}, "HCT-116 [9]": {"system": "HCT-116", "experiment": "Induction of cell cycle arrest in human HCT-116 cells assessed as G2/M phase at 0.75 uM measured at 0 hrs by PI staining based flow cytometry analysis (reference value: 28.9 +/- 1.4 %)", "type": "functional"}, "HCT-116 [10]": {"system": "HCT-116", "experiment": "Induction of cell cycle arrest in human HCT-116 cells assessed as S phase at 0.75 uM incubated for 24 hrs by PI staining based flow cytometry analysis (reference value: 21.2 +/- 5.4 %)", "type": "functional"}, "HCT-116 [11]": {"system": "HCT-116", "experiment": "Induction of cell cycle arrest in human HCT-116 cells assessed as G2/M phase at 0.75 uM incubated for 36 hrs by PI staining based flow cytometry analysis (reference value: 23.6 +/- 1 %)", "type": "functional"}, "HCT-116 [12]": {"system": "HCT-116", "experiment": "Induction of cell cycle arrest in human HCT-116 cells assessed as S phase at 1.5 uM incubated for 12 hrs by PI staining based flow cytometry analysis (reference value: 15.5 +/- 0.2 %)", "type": "functional"}, "HCT-116 [13]": {"system": "HCT-116", "experiment": "Induction of cell cycle arrest in human HCT-116 cells assessed as G2/M phase at 1.5 uM incubated for 12 hrs by PI staining based flow cytometry analysis (reference value: 21.7 +/- 1.9 %)", "type": "functional"}, "HCT-116 [14]": {"system": "HCT-116", "experiment": "Induction of cell cycle arrest in human HCT-116 cells assessed as G0 phase at 1.5 uM incubated for 24 hrs by PI staining based flow cytometry analysis (reference value: 12.5 +/- 5.4 %)", "type": "functional"}, "HCT-116 [15]": {"system": "HCT-116", "experiment": "Induction of cell cycle arrest in human HCT-116 cells assessed as S phase at 1.5 uM incubated for 24 hrs by PI staining based flow cytometry analysis (reference value: 21.2 +/- 5.4 %)", "type": "functional"}, "NCI-H460 [16]": {"system": "NCI-H460", "experiment": "Induction of cell cycle arrest in human NCI-H460 cells assessed as S phase at 0.75 uM measured at 0 hrs by PI staining based flow cytometry analysis (reference value: 12.2 +/- 2.8 %)", "type": "functional"}, "NCI-H460 [17]": {"system": "NCI-H460", "experiment": "Induction of cell cycle arrest in human NCI-H460 cells assessed as S phase at 0.75 uM incubated for 24 hrs by PI staining based flow cytometry analysis (reference value: 11.7 +/- 6.1 %)", "type": "functional"}, "NCI-H460 [18]": {"system": "NCI-H460", "experiment": "Induction of cell cycle arrest in human NCI-H460 cells assessed as S phase at 0.75 uM incubated for 36 hrs by PI staining based flow cytometry analysis (reference value: 7.6 +/- 3.9 %)", "type": "functional"}, "NCI-H460 [19]": {"system": "NCI-H460", "experiment": "Induction of cell cycle arrest in human NCI-H460 cells assessed as G0 phase at 1.5 uM incubated for 24 hrs by PI staining based flow cytometry analysis (reference value: 1.6 +/- 0.6 %)", "type": "functional"}, "NCI-H460 [20]": {"system": "NCI-H460", "experiment": "Induction of cell cycle arrest in human NCI-H460 cells assessed as G1 phase at 1.5 uM incubated for 24 hrs by PI staining based flow cytometry analysis (reference value: 56.8 +/- 7.6 %)", "type": "functional"}, "NCI-H460 [21]": {"system": "NCI-H460", "experiment": "Induction of cell cycle arrest in human NCI-H460 cells assessed as G2/M phase at 1.5 uM incubated for 24 hrs by PI staining based flow cytometry analysis (reference value: 21 +/- 6.7 %)", "type": "functional"}, "NCI-H460 [22]": {"system": "NCI-H460", "experiment": "Induction of cell cycle arrest in human NCI-H460 cells assessed as S phase at 1.5 uM incubated for 36 hrs by PI staining based flow cytometry analysis (reference value: 7.6 +/- 3.9 %)", "type": "functional"}, "NCI-H460 [23]": {"system": "NCI-H460", "experiment": "Induction of cell cycle arrest in human NCI-H460 cells assessed as G1 phase at 3 uM measured at 0 hrs by PI staining based flow cytometry analysis (reference value: 53.4 +/- 4.8 %)", "type": "functional"}, "NCI-H460 [24]": {"system": "NCI-H460", "experiment": "Induction of cell cycle arrest in human NCI-H460 cells assessed as G2/M phase at 3 uM incubated for 24 hrs by PI staining based flow cytometry analysis (reference value: 21 +/- 6.7 %)", "type": "functional"}, "NCI-H460 [25]": {"system": "NCI-H460", "experiment": "Induction of cell cycle arrest in human NCI-H460 cells assessed as G0 phase at 3 uM incubated for 36 hrs by PI staining based flow cytometry analysis (reference value: 2.8 +/- 0.7 %)", "type": "functional"}, "NCI-H460 [26]": {"system": "NCI-H460", "experiment": "Induction of apoptosis in human NCI-H460 cells assessed as viable cells at 1.5 uM incubated for 48 hrs by annexin V-FITC and PI staining based flow cytometry analysis (reference value: 90.1 %)", "type": "functional", "conditions": "read-out: Activity"}, "NCI-H460 [27]": {"system": "NCI-H460", "experiment": "Induction of apoptosis in human NCI-H460 cells assessed as late apoptotic cells at 1.5 uM incubated for 48 hrs by annexin V-FITC and PI staining based flow cytometry analysis (reference value: 7.3 %)", "type": "functional"}, "NCI-H460 [28]": {"system": "NCI-H460", "experiment": "Induction of apoptosis in human NCI-H460 cells assessed as viable cells at 6 uM incubated for 48 hrs by annexin V-FITC and PI staining based flow cytometry analysis (reference value: 90.1 %)", "type": "functional", "conditions": "read-out: Activity"}, "[29]": {"experiment": "Toxicity in nude mouse xenografted with human HCT-116 cells assessed as reduction in body weight at 30 mg/kg, iv administered for 5 days and repeated cycle for 2 days interval and measured on day 24", "type": "organism-based", "conditions": "in vivo, 576 h, time 24 day", "in_short": "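Nude mice carried human HCT116 colorectal xenografts. Dosing was i.v. at 30 mg/kg once daily for five days (QD×5), and this cycle was given twice with a 2-day gap. Body weight was tracked against vehicle-treated mice, with tumour assessment at day 24.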"}, "[30]": {"experiment": "Solubility in mixture of ethanol/PEG400/Cremophor EL/0.9% saline", "type": "physicochemical", "conditions": "buffer"}},
  "data": [
    {"smiles": "OCc1cn2c3ccccc3c3ccccc3c2c1CO", "values": [
      {"measurement": "IC50", "setting": "CEM-VLB", "result": 380, "unit": "nM"},
      {"measurement": "Activity", "setting": "HCT-116 [1]", "result": 52.9, "unit": "%"},
      {"measurement": "Activity", "setting": "HCT-116 [2]", "result": 28.8, "unit": "%"},
      {"measurement": "Activity", "setting": "HCT-116 [3]", "result": 46.7, "unit": "%"},
      {"measurement": "Activity", "setting": "HCT-116 [4]", "result": 17.2, "unit": "%"},
      {"measurement": "Activity", "setting": "HCT-116 [5]", "result": 17.8, "unit": "%"},
      {"measurement": "Activity", "setting": "HCT-116 [6]", "result": 59.3, "unit": "%"},
      {"measurement": "Activity", "setting": "HCT-116 [7]", "result": 23.4, "unit": "%"},
      {"measurement": "Activity", "setting": "HCT-116 [8]", "result": 12.6, "unit": "%"},
      {"measurement": "Activity", "setting": "HCT-116 [9]", "result": 28.5, "unit": "%"},
      {"measurement": "Activity", "setting": "HCT-116 [10]", "result": 8.9, "unit": "%"},
      {"measurement": "Activity", "setting": "HCT-116 [11]", "result": 17.4, "unit": "%"},
      {"measurement": "Activity", "setting": "HCT-116 [12]", "result": 19.9, "unit": "%"},
      {"measurement": "Activity", "setting": "HCT-116 [13]", "result": 24, "unit": "%"},
      {"measurement": "Activity", "setting": "HCT-116 [14]", "result": 6.4, "unit": "%"},
      {"measurement": "Activity", "setting": "HCT-116 [15]", "result": 5.7, "unit": "%"},
      {"measurement": "Activity", "setting": "NCI-H460 [16]", "result": 12.6, "unit": "%"},
      {"measurement": "Activity", "setting": "NCI-H460 [17]", "result": 11, "unit": "%"},
      {"measurement": "Activity", "setting": "NCI-H460 [18]", "result": 6.3, "unit": "%"},
      {"measurement": "Activity", "setting": "NCI-H460 [19]", "result": 2.8, "unit": "%"},
      {"measurement": "Activity", "setting": "NCI-H460 [20]", "result": 56.3, "unit": "%"},
      {"measurement": "Activity", "setting": "NCI-H460 [21]", "result": 25.4, "unit": "%"},
      {"measurement": "Activity", "setting": "NCI-H460 [22]", "result": 3.5, "unit": "%"},
      {"measurement": "Activity", "setting": "NCI-H460 [23]", "result": 52.1, "unit": "%"},
      {"measurement": "Activity", "setting": "NCI-H460 [24]", "result": 30, "unit": "%"},
      {"measurement": "Activity", "setting": "NCI-H460 [25]", "result": 8.7, "unit": "%"},
      {"measurement": "viability at 1.5 µM", "setting": "NCI-H460 [26]", "result": 82.2, "unit": "%"},
      {"measurement": "Activity", "setting": "NCI-H460 [27]", "result": 13.7, "unit": "%"},
      {"measurement": "viability at 6 µM", "setting": "NCI-H460 [28]", "result": 13.4, "unit": "%"},
      {"measurement": "Activity", "setting": "[29]", "result": "Non-Toxic"},
      {"measurement": "solubility", "setting": "[30]", "result": "Soluble"}
    ]}
  ]
}
